Experimental data taken from ChEMBL document CHEMBL4152256, “Structure-activity relationship of new antimalarial 1-aryl-3-susbtituted propanol derivatives: Synthesis, preliminary toxicity profiling, parasite life cycle stage studies, target exploration, and targeted delivery” (Eur J Med Chem, 2018).

Key:
[1] = Genotoxicity in Salmonella typhimurium TA1535 harboring pSK1002 assessed as survival at 0.063 mg/ml in presence of Sprague-Dawley rat liver S9 fraction after by SOS/umu assay relative to control; assay type: toxicity, organism-based; details: salmonella enterica subsp. enterica serovar typhimurium, read-out: Survival
[2] = Genotoxicity in Salmonella typhimurium TA1535 harboring pSK1002 assessed as umu gene induction at 0.063 mg/ml in absence of Sprague-Dawley rat liver S9 fraction after by SOS/umu assay relative to control; assay type: toxicity, organism-based; details: salmonella enterica subsp. enterica serovar typhimurium, read-out: FC
[3] = Genotoxicity in Salmonella typhimurium TA1535 harboring pSK1002 assessed as survival at 0.004 mg/ml in absence of Sprague-Dawley rat liver S9 fraction after by SOS/umu assay relative to control; assay type: toxicity, organism-based; details: salmonella enterica subsp. enterica serovar typhimurium, read-out: Survival
[4] = Genotoxicity in Salmonella typhimurium TA1535 harboring pSK1002 assessed as umu gene induction at 0.016 mg/ml in presence of Sprague-Dawley rat liver S9 fraction after by SOS/umu assay relative to control; assay type: toxicity, organism-based; details: salmonella enterica subsp. enterica serovar typhimurium, read-out: FC
[5] = Genotoxicity in Salmonella typhimurium TA1535 harboring pSK1002 assessed as survival at 0.002 mg/ml in absence of Sprague-Dawley rat liver S9 fraction after by SOS/umu assay relative to control; assay type: toxicity, organism-based; details: salmonella enterica subsp. enterica serovar typhimurium, read-out: Survival
Plasmodium falciparum [6] = test: Antiplasmodial activity against multidrug-resistant Plasmodium falciparum FCR-3 by [3H]-hypoxanthine incorporation assay; assay type: functional, organism-based, FCR-3/Gambia; details: Plasmodium falciparum, FCR-3/Gambia
Outline: (§1)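 Blood-stage P. falciparum 3D7 and FCR-3 were tested by a modified [3H]-hypoxanthine incorporation assay. Chloroquine was the reference in all runs.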

[7] = Genotoxicity in Salmonella typhimurium TA1535 harboring pSK1002 assessed as survival at 0.031 mg/ml in presence of Sprague-Dawley rat liver S9 fraction after by SOS/umu assay relative to control; assay type: toxicity, organism-based; details: salmonella enterica subsp. enterica serovar typhimurium, read-out: Survival
[8] = Genotoxicity in Salmonella typhimurium TA1535 harboring pSK1002 assessed as umu gene induction at 0.031 mg/ml in absence of Sprague-Dawley rat liver S9 fraction after by SOS/umu assay relative to control; assay type: toxicity, organism-based; details: salmonella enterica subsp. enterica serovar typhimurium, read-out: FC
[9] = Genotoxicity in Salmonella typhimurium TA1535 harboring pSK1002 assessed as survival at 0.008 mg/ml in absence of Sprague-Dawley rat liver S9 fraction after by SOS/umu assay relative to control; assay type: toxicity, organism-based; details: salmonella enterica subsp. enterica serovar typhimurium, read-out: Survival
[10] = Cytotoxicity against human HepG2A16 cells by MTT assay; assay type: cell-based; details: HepG2A16 cells
Outline: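 MTT viability assay on HepG2-A16 cells, giving CC50 values.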

[11] = Selectivity index, ratio of CC50 for human HepG2A16 cells by MTT assay to IC50 for multidrug-resistant Plasmodium falciparum FCR-3; assay type: toxicity; details: HepG2A16 cells, read-out: Ratio CC50/IC50
Outline: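 HepG2-A16 human hepatoma cells were tested by MTT viability assay to give CC50. Blood-stage activity was measured against the multidrug-resistant P. falciparum FCR-3 strain by [3H]-hypoxanthine incorporation to give IC50. SI = CC50 HepG2 / FCR-3 IC50.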

[12] = Genotoxicity in Salmonella typhimurium TA1535 harboring pSK1002 assessed as umu gene induction at 0.008 mg/ml in presence of Sprague-Dawley rat liver S9 fraction after by SOS/umu assay relative to control; assay type: toxicity, organism-based; details: salmonella enterica subsp. enterica serovar typhimurium, read-out: FC
[13] = Genotoxicity in Salmonella typhimurium TA1535 harboring pSK1002 assessed as survival at 0.063 mg/ml in absence of Sprague-Dawley rat liver S9 fraction after by SOS/umu assay relative to control; assay type: toxicity, organism-based; details: salmonella enterica subsp. enterica serovar typhimurium, read-out: Survival
[14] = Genotoxicity in Salmonella typhimurium TA1535 harboring pSK1002 assessed as survival at 0.001 mg/ml in presence of Sprague-Dawley rat liver S9 fraction after by SOS/umu assay relative to control; assay type: toxicity, organism-based; details: salmonella enterica subsp. enterica serovar typhimurium, read-out: Survival
[15] = Genotoxicity in Salmonella typhimurium TA1535 harboring pSK1002 assessed as umu gene induction at 0.016 mg/ml in absence of Sprague-Dawley rat liver S9 fraction after by SOS/umu assay relative to control; assay type: toxicity, organism-based; details: salmonella enterica subsp. enterica serovar typhimurium, read-out: FC
[16] = Genotoxicity in Salmonella typhimurium TA1535 harboring pSK1002 assessed as umu gene induction at 0.004 mg/ml in absence of Sprague-Dawley rat liver S9 fraction after by SOS/umu assay relative to control; assay type: toxicity, organism-based; details: salmonella enterica subsp. enterica serovar typhimurium, read-out: FC
[17] = Genotoxicity in Salmonella typhimurium TA1535 harboring pSK1002 assessed as umu gene induction at 0.031 mg/ml in presence of Sprague-Dawley rat liver S9 fraction after by SOS/umu assay relative to control; assay type: toxicity, organism-based; details: salmonella enterica subsp. enterica serovar typhimurium, read-out: FC
[18] = Genotoxicity in Salmonella typhimurium TA1535 harboring pSK1002 assessed as survival at 0.008 mg/ml in presence of Sprague-Dawley rat liver S9 fraction after by SOS/umu assay relative to control; assay type: toxicity, organism-based; details: salmonella enterica subsp. enterica serovar typhimurium, read-out: Survival
[19] = Genotoxicity in Salmonella typhimurium TA1535 harboring pSK1002 assessed as umu gene induction at 0.063 mg/ml in presence of Sprague-Dawley rat liver S9 fraction after by SOS/umu assay relative to control; assay type: toxicity, organism-based; details: salmonella enterica subsp. enterica serovar typhimurium, read-out: FC
[20] = Genotoxicity in Salmonella typhimurium TA1535 harboring pSK1002 assessed as umu gene induction at 0.008 mg/ml in absence of Sprague-Dawley rat liver S9 fraction after by SOS/umu assay relative to control; assay type: toxicity, organism-based; details: salmonella enterica subsp. enterica serovar typhimurium, read-out: FC
[21] = Genotoxicity in Salmonella typhimurium TA1535 harboring pSK1002 assessed as umu gene induction at 0.002 mg/ml in presence of Sprague-Dawley rat liver S9 fraction after by SOS/umu assay relative to control; assay type: toxicity, organism-based; details: salmonella enterica subsp. enterica serovar typhimurium, read-out: FC
[22] = Genotoxicity in Salmonella typhimurium TA1535 harboring pSK1002 assessed as umu gene induction at 0.002 mg/ml in absence of Sprague-Dawley rat liver S9 fraction after by SOS/umu assay relative to control; assay type: toxicity, organism-based; details: salmonella enterica subsp. enterica serovar typhimurium, read-out: FC
Plasmodium falciparum [23] = test: Antiplasmodial activity against chloroquine-sensitive Plasmodium falciparum 3D7 by [3H]-hypoxanthine incorporation assay; assay type: functional, organism-based; details: Plasmodium falciparum, 3D7; outline: as §1
[24] = Genotoxicity in Salmonella typhimurium TA1535 harboring pSK1002 assessed as umu gene induction at 0.001 mg/ml in absence of Sprague-Dawley rat liver S9 fraction after by SOS/umu assay relative to control; assay type: toxicity, organism-based; details: salmonella enterica subsp. enterica serovar typhimurium, read-out: FC
[25] = Genotoxicity in Salmonella typhimurium TA1535 harboring pSK1002 assessed as umu gene induction at 0.001 mg/ml in presence of Sprague-Dawley rat liver S9 fraction after by SOS/umu assay relative to control; assay type: toxicity, organism-based; details: salmonella enterica subsp. enterica serovar typhimurium, read-out: FC

SMILES | viability at 0.063 mg/ml [1] [%] | fold induction at 0.063 mg/ml [2] | viability at 0.004 mg/ml [3] [%] | fold induction at 0.016 mg/ml [4] | viability at 0.002 mg/ml [5] [%] | IC50 (Plasmodium falciparum [6]) [nM] | viability at 0.031 mg/ml [7] [%] | fold induction at 0.031 mg/ml [8] | viability at 0.008 mg/ml [9] [%] | CC50 [10] [nM] | selectivity ratio [11] | fold induction at 0.008 mg/ml [12] | viability at 0.063 mg/ml [13] [%] | viability at 0.001 mg/ml [14] [%] | fold induction at 0.016 mg/ml [15] | fold induction at 0.004 mg/ml [16] | fold induction at 0.031 mg/ml [17] | viability at 0.008 mg/ml [18] [%] | fold induction at 0.063 mg/ml [19] | fold induction at 0.008 mg/ml [20] | further results
OC(CCN1CCN(C(c2ccccc2)c2ccccc2)CC1)c1ccc(F)c2ccccc12 (stereo not given) | 91.9 | 0.8 | 69 | 0.7 | 77.8 | 330 | 95.2 | 1 | 80.6 | 19900 | 60 | 0.4 | 141 | 108 | 1.4 | 1.3 | 1.2 | 143 | 1.5 | 1.4 | fold induction at 0.002 mg/ml [21]: 0.8; fold induction at 0.002 mg/ml [22]: 0.8; IC50 (Plasmodium falciparum [23]): 620 nM; fold induction at 0.001 mg/ml [24]: 0.6; fold induction at 0.001 mg/ml [25]: 0.9
N#Cc1ccc(N2CCC(NCCC(O)c3ccc(F)c4ccccc34)CC2)c(Br)c1 (stereo not given) | 46.3 | 0.6 | 107 | 1.9 | 106 | 70 | 35.3 | 1.5 | 18.9 | 9870 | 141 | 1 | 42.6 | 87.2 | 2.1 | 1.4 | 1.2 | 87.4 | 0.6 | 2.2 | fold induction at 0.002 mg/ml [21]: 0.8; fold induction at 0.002 mg/ml [22]: 1.4; IC50 (Plasmodium falciparum [23]): 220 nM; fold induction at 0.001 mg/ml [24]: 1.3; fold induction at 0.001 mg/ml [25]: 0.9
